ChEMBL document CHEMBL4411292, “Boronate, trifluoroborate, sulfone, sulfinate and sulfonate congeners of oseltamivir carboxylic acid: Synthesis and anti-influenza activity” (Eur J Med Chem, 2019)
Activity calls are given as the source filed them. The calls are words filed in the database; no cut-off is given here.

How the values were obtained:
[1] = target: Neuraminidase (Influenza A virus (A/Puerto Rico/8/1934(H1N1))) (UniProt P03468); experiment: Irreversible inhibition of influenza A virus (A/WSN/1933(H1N1)) neuraminidase using MUNANA as fluorogenic substrate preincubated up to 48 hrs followed by substrate addition and measured after 15 mins by fluorometric assay
[2] = system: Influenza A virus; experiment: Antiviral activity against Influenza A virus (A/WSN/1933(H1N1)) infected in MDCK cells assessed as reduction in virus-induced cytopathic effect after 48 hrs by CellTiter 96 aqueous non-radioactive cell proliferation assay; format: functional, organism-based
In short: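 MDCK cells (DMEM with 10% FBS, 37 °C, 5% CO2) were seeded at 1 × 10^5 cells/mL and infected with 100 TCID50 of A/WSN/33 premixed with inhibitor at varied concentrations. Incubation was 48 h at 37 °C, 5.0% CO2. Viability was read with CellTiter 96 AQueous reagent (15 min, A490). EC50 was fitted from % CPE vs concentration, as mean ± SD of three experiments.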

[3] = Cytotoxicity against MDCK cells assessed as reduction in cell viability after 48 hrs by CellTiter 96 aqueous non-radioactive cell proliferation assay; format: cell-based, Canis lupus familiaris; conditions: dog
In short: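 Uninfected MDCK cells at 1 × 10^5 cells/mL were exposed to inhibitor at varied concentrations for 48 h at 37 °C, 5.0% CO2. Viability was read with CellTiter 96 AQueous reagent (15 min, absorbance at 490 nm). CC50 was derived by curve fitting as for EC50.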

Neuraminidase (Influenza A virus (A/Puerto Rico/8/1934(H1N1))), sequence (P03468 whole entry): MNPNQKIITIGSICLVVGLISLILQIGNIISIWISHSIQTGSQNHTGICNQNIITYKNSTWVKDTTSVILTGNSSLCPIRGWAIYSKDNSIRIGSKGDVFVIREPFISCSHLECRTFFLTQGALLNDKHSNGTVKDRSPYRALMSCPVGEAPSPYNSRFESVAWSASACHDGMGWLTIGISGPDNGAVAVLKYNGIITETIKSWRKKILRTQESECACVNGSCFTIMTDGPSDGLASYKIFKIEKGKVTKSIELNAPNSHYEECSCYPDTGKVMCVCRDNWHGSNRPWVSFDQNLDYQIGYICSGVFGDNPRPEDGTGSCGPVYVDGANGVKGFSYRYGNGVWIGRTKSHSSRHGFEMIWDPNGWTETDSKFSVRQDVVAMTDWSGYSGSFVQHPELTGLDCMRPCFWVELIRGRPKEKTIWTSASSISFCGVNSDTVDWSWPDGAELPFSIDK

SMILES | inhibition [1] | EC50 [2] [nM] | CC50 at 48 h [3] [nM]
CCC(CC)O[C@@H]1C=C(B(O)O)C[C@H](NC(=N)N)[C@H]1NC(C)=O | inactive | 580 | –
CCC(CC)O[C@@H]1C=C(S(=O)(=O)O)C[C@H](NC(=N)N)[C@H]1NC(C)=O | – | 2.2 | > 100000
CCCCOS(=O)(=O)C1=C[C@@H](OC(CC)CC)[C@H](NC(C)=O)[C@@H](NC(=N)N)C1 | – | 31 | > 100000
CCC(CC)O[C@@H]1C=C(S(=O)(=O)CCc2ccncc2)C[C@H](N)[C@H]1NC(C)=O | – | 1500 | –
CCC(CC)O[C@@H]1C=C(B(O)O)C[C@H](N)[C@H]1NC(C)=O | inactive | 1700 | –
CCC(CC)O[C@@H]1C=C(S(=O)(=O)OCCCc2ccccc2)C[C@H](NC(=N)N)[C@H]1NC(C)=O | – | 24 | > 100000
CCC(CC)O[C@@H]1C=C([B-](F)(F)F)C[C@H](N)[C@H]1NC(C)=O | inactive | 860 | –
CCC(CC)O[C@@H]1C=C(C(=O)O)C[C@H](NC(=N)N)[C@H]1NC(C)=O | – | 14 | –
CCC(CC)O[C@@H]1C=C(S(=O)(=O)OCCCc2ccccc2)C[C@H](N)[C@H]1NC(C)=O | – | 280 | –
CCC(CC)O[C@@H]1C=C(S(=O)(=O)CCc2ccncc2)C[C@H](NC(=N)N)[C@H]1NC(C)=O | – | 100 | > 100000
CCC(CC)O[C@@H]1C=C(C(=O)O)C[C@H](N)[C@H]1NC(C)=O [OSELTAMIVIR CARBOXYLATE] | – | 28 | –
CCC(CC)O[C@@H]1C=C(S(C)(=O)=O)C[C@H](NC(=N)N)[C@H]1NC(C)=O | – | 46 | > 100000
CCC(CC)O[C@@H]1C=C([B-](F)(F)F)C[C@H](NC(=N)N)[C@H]1NC(C)=O | inactive | 270 | –
CCCCOS(=O)(=O)C1=C[C@@H](OC(CC)CC)[C@H](NC(C)=O)[C@@H](N)C1 | – | 190 | –
CCC(CC)O[C@@H]1C=C(S(C)(=O)=O)C[C@H](N)[C@H]1NC(C)=O | – | 1200 | –
CCC(CC)O[C@@H]1C=C([S+]([O-])O)C[C@H](NC(=N)N)[C@H]1NC(C)=O (stereo not given in full) | – | 7.8 | > 100000
CCC(CC)O[C@@H]1C=C(S(=O)(=O)O)C[C@H](N)[C@H]1NC(C)=O | – | 14 | > 100000
CCC(CC)O[C@@H]1C=C([S+]([O-])O)C[C@H](N)[C@H]1NC(C)=O (stereo not given in full) | – | 48 | > 100000
